Assay results as given in ChEMBL document CHEMBL5678805, “Intermittent administration of MEK inhibitor GDC-0973 plus PI3K inhibitor GDC-0941 triggers robust apoptosis and tumor growth inhibition” (Cancer Res, 2012).
Active and inactive are the calls of the source. The rule behind the calls is not given here.

Key:
[1] = biological target: Calcium/calmodulin-dependent protein kinase type II subunit alpha (Homo sapiens, UniProt Q9UQM7); experiment: Inhibition of CamK2a (unknown origin)
[2] = biological target: Calcium/calmodulin-dependent protein kinase type 1 (Homo sapiens, UniProt Q14012); experiment: Inhibition of CaMK1 (unknown origin)
Calcium/calmodulin-dependent protein kinase type 1, sequence (Q14012 whole entry): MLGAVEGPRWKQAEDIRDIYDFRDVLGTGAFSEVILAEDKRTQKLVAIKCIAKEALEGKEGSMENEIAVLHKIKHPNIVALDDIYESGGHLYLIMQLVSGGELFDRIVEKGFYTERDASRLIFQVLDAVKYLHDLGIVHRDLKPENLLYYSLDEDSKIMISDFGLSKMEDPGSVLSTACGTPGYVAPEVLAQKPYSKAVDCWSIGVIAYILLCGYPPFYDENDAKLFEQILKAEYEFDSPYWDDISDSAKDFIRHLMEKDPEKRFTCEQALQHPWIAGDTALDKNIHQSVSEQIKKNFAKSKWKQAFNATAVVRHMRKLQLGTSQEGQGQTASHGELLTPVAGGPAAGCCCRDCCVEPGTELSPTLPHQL

[3] = biological target: RAF proto-oncogene serine/threonine-protein kinase (Homo sapiens, UniProt P04049); experiment: Inhibition of cRAF (unknown origin)
RAF proto-oncogene serine/threonine-protein kinase, sequence (P04049 whole entry): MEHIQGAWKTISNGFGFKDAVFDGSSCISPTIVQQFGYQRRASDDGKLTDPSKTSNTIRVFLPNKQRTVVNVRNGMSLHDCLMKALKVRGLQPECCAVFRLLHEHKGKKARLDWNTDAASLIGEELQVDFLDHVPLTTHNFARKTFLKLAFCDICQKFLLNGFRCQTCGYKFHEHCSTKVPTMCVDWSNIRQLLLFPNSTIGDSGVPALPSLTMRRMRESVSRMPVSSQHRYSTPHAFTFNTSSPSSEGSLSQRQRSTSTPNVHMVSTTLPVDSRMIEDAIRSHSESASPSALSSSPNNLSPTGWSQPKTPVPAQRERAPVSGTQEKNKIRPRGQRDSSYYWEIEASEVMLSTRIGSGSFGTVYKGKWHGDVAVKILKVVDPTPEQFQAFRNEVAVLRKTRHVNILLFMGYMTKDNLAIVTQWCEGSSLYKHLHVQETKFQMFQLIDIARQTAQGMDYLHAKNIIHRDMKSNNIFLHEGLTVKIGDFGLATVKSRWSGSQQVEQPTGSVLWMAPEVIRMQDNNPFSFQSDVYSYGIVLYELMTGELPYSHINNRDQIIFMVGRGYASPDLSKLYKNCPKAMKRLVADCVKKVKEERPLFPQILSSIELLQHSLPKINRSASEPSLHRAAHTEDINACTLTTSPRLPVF

[4] = biological target: Death-associated protein kinase 1 (Homo sapiens, UniProt P53355); experiment: Inhibition of DAPK1 (unknown origin)
Ephrin type-B receptor 4 = Ephrin type-B receptor 4 (Homo sapiens, UniProt P54760); experiment: Inhibition of EphB4 (unknown origin)
[5] = biological target: Mitogen-activated protein kinase 3 (Homo sapiens, UniProt P27361); experiment: Inhibition of ERK1 (unknown origin)
Mitogen-activated protein kinase 3, sequence (P27361 whole entry): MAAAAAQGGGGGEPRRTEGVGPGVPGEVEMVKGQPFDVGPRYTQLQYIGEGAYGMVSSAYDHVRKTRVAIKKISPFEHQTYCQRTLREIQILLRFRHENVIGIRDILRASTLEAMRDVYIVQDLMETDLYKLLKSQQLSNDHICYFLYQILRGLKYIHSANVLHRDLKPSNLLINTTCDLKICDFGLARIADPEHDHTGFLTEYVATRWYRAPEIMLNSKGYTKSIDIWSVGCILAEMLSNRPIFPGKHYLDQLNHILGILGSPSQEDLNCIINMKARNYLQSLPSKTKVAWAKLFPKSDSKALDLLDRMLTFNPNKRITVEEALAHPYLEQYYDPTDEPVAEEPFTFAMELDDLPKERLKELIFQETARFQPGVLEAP

[6] = biological target: Tyrosine-protein kinase Lck (Homo sapiens, UniProt P06239); experiment: Inhibition of Lck (unknown origin)
Tyrosine-protein kinase Lck, sequence (P06239 whole entry): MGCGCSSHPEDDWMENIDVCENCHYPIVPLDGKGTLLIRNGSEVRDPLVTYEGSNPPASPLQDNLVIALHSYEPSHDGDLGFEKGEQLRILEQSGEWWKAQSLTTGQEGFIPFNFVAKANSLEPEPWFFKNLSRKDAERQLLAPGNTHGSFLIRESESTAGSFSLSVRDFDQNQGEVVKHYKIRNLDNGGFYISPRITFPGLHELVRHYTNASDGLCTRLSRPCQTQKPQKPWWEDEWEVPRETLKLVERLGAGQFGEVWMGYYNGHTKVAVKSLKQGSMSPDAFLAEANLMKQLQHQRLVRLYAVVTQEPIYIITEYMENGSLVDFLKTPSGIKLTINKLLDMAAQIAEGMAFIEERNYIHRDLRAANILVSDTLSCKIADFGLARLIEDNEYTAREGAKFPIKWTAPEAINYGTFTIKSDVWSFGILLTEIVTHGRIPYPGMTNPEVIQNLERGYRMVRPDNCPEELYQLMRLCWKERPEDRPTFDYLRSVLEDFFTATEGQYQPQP

[7] = biological target: Hepatocyte growth factor receptor (Homo sapiens, UniProt P08581); experiment: Inhibition of Met (unknown origin)
Hepatocyte growth factor receptor, sequence (P08581 whole entry): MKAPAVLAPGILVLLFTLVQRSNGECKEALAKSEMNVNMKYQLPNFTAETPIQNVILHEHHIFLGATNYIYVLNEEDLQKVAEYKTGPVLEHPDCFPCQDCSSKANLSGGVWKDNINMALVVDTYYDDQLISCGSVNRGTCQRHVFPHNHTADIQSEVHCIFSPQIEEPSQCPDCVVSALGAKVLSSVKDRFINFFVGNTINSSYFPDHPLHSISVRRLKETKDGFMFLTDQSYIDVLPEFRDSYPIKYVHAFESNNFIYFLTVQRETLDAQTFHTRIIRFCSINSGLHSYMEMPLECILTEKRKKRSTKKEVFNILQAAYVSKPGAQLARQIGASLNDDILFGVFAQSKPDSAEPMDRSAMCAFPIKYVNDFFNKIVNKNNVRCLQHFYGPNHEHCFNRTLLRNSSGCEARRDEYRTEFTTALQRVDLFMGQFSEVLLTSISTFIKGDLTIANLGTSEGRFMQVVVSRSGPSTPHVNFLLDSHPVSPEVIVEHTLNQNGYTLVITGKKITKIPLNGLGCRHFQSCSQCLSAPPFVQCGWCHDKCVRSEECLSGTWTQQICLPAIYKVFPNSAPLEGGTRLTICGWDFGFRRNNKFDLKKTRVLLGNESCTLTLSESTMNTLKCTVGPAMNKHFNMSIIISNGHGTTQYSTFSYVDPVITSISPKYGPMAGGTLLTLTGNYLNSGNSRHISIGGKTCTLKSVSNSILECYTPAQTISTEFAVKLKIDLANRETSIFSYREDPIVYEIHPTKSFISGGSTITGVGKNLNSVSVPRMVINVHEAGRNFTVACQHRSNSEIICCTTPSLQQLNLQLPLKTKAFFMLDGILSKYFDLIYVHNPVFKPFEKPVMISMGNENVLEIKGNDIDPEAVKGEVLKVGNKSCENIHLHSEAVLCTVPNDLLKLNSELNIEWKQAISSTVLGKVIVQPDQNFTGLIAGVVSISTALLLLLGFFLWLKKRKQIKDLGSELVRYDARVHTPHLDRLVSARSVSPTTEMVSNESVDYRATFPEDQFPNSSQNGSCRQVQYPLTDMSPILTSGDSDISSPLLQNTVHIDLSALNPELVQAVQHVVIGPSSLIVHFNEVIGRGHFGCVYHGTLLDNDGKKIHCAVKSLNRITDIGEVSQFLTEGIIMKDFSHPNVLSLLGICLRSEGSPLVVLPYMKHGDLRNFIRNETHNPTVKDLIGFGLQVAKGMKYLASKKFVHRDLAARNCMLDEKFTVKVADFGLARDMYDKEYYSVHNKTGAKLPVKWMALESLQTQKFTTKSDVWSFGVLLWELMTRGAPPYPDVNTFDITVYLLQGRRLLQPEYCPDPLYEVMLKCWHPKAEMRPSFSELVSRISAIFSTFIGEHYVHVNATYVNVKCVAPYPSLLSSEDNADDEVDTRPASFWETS

[8] = biological target: Mitogen-activated protein kinase kinase kinase 9 (Homo sapiens, UniProt P80192); experiment: Inhibition of MLK1 (unknown origin)
Mitogen-activated protein kinase kinase kinase 9, sequence (P80192 whole entry): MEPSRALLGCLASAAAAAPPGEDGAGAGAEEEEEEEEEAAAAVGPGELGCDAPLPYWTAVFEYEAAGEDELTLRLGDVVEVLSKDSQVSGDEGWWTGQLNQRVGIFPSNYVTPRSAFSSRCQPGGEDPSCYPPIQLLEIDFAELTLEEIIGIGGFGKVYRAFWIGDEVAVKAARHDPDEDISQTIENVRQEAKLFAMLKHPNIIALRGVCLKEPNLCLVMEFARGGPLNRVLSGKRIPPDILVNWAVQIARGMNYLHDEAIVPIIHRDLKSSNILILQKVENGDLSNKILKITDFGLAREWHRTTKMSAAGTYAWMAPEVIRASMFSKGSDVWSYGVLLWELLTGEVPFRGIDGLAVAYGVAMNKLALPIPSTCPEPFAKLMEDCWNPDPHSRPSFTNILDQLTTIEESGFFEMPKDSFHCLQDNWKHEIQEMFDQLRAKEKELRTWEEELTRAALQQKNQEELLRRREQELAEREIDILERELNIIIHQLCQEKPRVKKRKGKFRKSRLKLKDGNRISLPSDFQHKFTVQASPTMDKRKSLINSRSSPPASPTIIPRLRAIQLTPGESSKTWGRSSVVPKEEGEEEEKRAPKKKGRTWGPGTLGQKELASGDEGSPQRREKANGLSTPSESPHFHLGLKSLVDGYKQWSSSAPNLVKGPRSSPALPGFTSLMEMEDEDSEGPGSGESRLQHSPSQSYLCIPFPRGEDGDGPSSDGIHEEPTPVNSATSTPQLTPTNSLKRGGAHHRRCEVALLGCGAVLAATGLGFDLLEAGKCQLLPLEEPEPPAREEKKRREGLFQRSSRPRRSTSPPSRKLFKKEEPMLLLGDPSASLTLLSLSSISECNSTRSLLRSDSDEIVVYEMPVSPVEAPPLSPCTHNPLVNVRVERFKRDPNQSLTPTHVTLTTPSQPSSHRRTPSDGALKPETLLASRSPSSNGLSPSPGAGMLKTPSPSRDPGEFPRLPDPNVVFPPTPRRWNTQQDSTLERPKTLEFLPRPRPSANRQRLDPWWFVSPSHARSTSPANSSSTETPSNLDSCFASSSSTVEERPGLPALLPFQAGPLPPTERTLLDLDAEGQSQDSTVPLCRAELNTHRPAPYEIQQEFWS

[9] = biological target: BDNF/NT-3 growth factors receptor (Homo sapiens, UniProt Q16620); experiment: Inhibition of TrkB (unknown origin)
[10] = Antitumor activity against human MOLM16 cells harboring FLT3 T227M mutant xenografted in mouse assessed as tumor growth inhibition at 5 mg/kg, po; format: functional, MOLM-16; settings: read-out: TGI
In short: (§1)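 Human tumor xenografts in mice were dosed orally at the indicated mg/kg. Tumor volume was measured with calipers as (L×W×W)/2. %TGI = 100 × [1 − (AUC treatment/d)/(AUC vehicle/d)], using the area under the fitted tumor-growth curve per day for each dose group relative to vehicle.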

MX1 = experiment: Antitumor activity against human MX1 cells harboring PTEN null mutation xenografted in mouse assessed as tumor growth inhibition at 5 mg/kg, po; format: functional; settings: read-out: TGI; in short: as §1
HCT-116 = experiment: Antitumor activity against human HCT-116 cells harboring KRAS G13D/PIK3CA […]/CTNNB1 S45del/CDKN2A G23fs mutant xenografted in mouse assessed as tumor growth inhibition at 2.5 mg/kg, po; format: functional; settings: read-out: TGI
In short: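 Single-agent dose ranging in human tumor xenograft mice at 2.5, 5 or 10 mg/kg oral. Tumor volume was measured by caliper as (L×W×W)/2. %TGI = 100×[1 − AUC(treatment/d)/AUC(vehicle/d)] from the fitted growth curve per dose group, relative to vehicle.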

A2058 [11] = experiment: Antitumor activity against human A2058 cells harboring BRAF V600E/PTEN L112Q/V175/TP53 V274F mutant xenografted in mouse assessed as tumor growth inhibition at 10 mg/kg, po; format: functional; settings: read-out: TGI
In short: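 Mice carrying human tumor xenografts dosed orally once daily for 21 consecutive days. Tumor volume measured by calipers as (L×W×W)/2. %TGI = 100×[1 − AUC(treatment/day)/AUC(vehicle/day)], using the area under the fitted growth curve relative to vehicle.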

CWR22R = experiment: Antitumor activity against human 22Rv1 cells harboring PIK3CA Q546R/TP53 Q331R mutant xenografted in mouse assessed as tumor growth inhibition at 5 mg/kg, po; format: functional; settings: read-out: TGI
A2058 [12] = experiment: Antiproliferative activity against human A2058 cells harboring BRAF V600E mutant assessed as reduction in cell viability incubated for 96 hrs in presence of 4-(2-(1H-indazol-4-yl)-6-((4-(methylsulfonyl)piperazin-1-yl)methyl)thieno[3,2-d]pyrimidin-4-yl)morpholine; format: functional, cell-based
Hs 294T = experiment: Antiproliferative activity against human Hs294T cells assessed reduction in cell viability incubated for 4 days in presence of 4-(2-(1H-indazol-4-yl)-6-((4-(methylsulfonyl)piperazin-1-yl)methyl)thieno[3,2-d]pyrimidin-4-yl)morpholine by celltiter-glo assay; format: functional; settings: time 4 day
In short: (§2)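 4-day CellTiter-Glo viability read-out on melanoma lines, cells exposed to increasing concentrations of each inhibitor alone and in combination.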

Hs 695T = experiment: Antiproliferative activity against human Hs 695T cells assessed reduction in cell viability incubated for 4 days in presence of 4-(2-(1H-indazol-4-yl)-6-((4-(methylsulfonyl)piperazin-1-yl)methyl)thieno[3,2-d]pyrimidin-4-yl)morpholine by celltiter-glo assay; format: functional; settings: time 4 day; in short: as §2
RPMI-7951 = experiment: Antiproliferative activity against human RPMI-7951 cells assessed reduction in cell viability incubated for 4 days in presence of 4-(2-(1H-indazol-4-yl)-6-((4-(methylsulfonyl)piperazin-1-yl)methyl)thieno[3,2-d]pyrimidin-4-yl)morpholine by celltiter-glo assay; format: functional; settings: time 4 day; in short: as §2
[13] = Antitumor activity against human A375.X1 cells xenografted in mouse assessed as tumor growth inhibition at 3 mg/kg, po administered once a day for 21 days in presence of 4-(2-(1H-indazol-4-yl)-6-((4-(methylsulfonyl)piperazin-1-yl)methyl)thieno[3,2-d]pyrimidin-4-yl)morpholine; format: functional; settings: A375.X1, 504 h, time 21 day, read-out: TGI
In short: (§3)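 Human tumor xenografts in mice. Drugs given orally, as single agents or combined with the PI3K inhibitor. Schedules were daily (QD) or every third day (Q3D) over 21 days. Tumor volume was measured by caliper as (L×W×W)/2. %TGI = 100×[1 − AUC(treatment/d)/AUC(vehicle/d)] from fitted growth curves, with group means. Tumor lysates were immunoblotted for pS6.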

NCI-H2122 = experiment: Antitumor activity against human NCI-H2122 cells xenografted in mouse assessed as tumor growth inhibition at 5 mg/kg, po administered once a day for 21 days; format: functional; settings: NCI-H2122, 504 h, read-out: TGI, time 21 day
In short: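 Mice bearing NCI-H2122 xenografts were given MEK inhibitor, PI3K inhibitor, or both, orally once daily for 21 consecutive days at the doses labeled. Caliper tumor volumes were calculated as (L×W×W)/2. %TGI was derived from the AUC of the fitted growth curve per day relative to vehicle.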

[14] = Antitumor activity against human A375.X1 cells xenografted in mouse assessed as tumor growth inhibition at 20 mg/kg, po administered every third day for 21 days; format: functional; settings: A375.X1, 504 h, time 21 day, read-out: TGI; in short: as §3
888-mel [15] = experiment: Inhibition of ERK phosphorylation in human 888-mel cells preincubated for 24 hrs followed by compound washout and measured after 2 hrs in presence of 4-(2-(1H-indazol-4-yl)-6-((4-(methylsulfonyl)piperazin-1-yl)methyl)thieno[3,2-d]pyrimidin-4-yl)morpholine by immunoblotting analysis; format: cell-based
In short: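 The medium was then exchanged to remove compound. Lysates were prepared 2 and 24 h after washout and immunoblotted for cleaved PARP, p-AKT and p-ERK using HRP secondary antibody and ECL.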

888-mel [16] = experiment: Inhibition of S6 phosphorylation in human 888-mel cells incubated for 24 hrs in presence of 4-(2-(1H-indazol-4-yl)-6-((4-(methylsulfonyl)piperazin-1-yl)methyl)thieno[3,2-d]pyrimidin-4-yl)morpholine by immunoblotting analysis; format: cell-based
A2058 [17] = experiment: Antitumor activity against human A2058 cells harboring BRAF V600E/PTEN deletion mutant xenografted in mouse assessed as suppression of S6 phosphorylation at 15 mg/kg, po administered every third day for 21 days and measured after 72 hrs post dose in presence of 4-(2-(1H-indazol-4-yl)-6-((4-(methylsulfonyl)piperazin-1-yl)methyl)thieno[3,2-d]pyrimidin-4-yl)morpholine by Western blot analysis; format: functional, organism-based; settings: time 576.0 hrs; in short: as §3

Calcium/calmodulin-dependent protein kinase type II subunit alpha, sequence (Q9UQM7 whole entry): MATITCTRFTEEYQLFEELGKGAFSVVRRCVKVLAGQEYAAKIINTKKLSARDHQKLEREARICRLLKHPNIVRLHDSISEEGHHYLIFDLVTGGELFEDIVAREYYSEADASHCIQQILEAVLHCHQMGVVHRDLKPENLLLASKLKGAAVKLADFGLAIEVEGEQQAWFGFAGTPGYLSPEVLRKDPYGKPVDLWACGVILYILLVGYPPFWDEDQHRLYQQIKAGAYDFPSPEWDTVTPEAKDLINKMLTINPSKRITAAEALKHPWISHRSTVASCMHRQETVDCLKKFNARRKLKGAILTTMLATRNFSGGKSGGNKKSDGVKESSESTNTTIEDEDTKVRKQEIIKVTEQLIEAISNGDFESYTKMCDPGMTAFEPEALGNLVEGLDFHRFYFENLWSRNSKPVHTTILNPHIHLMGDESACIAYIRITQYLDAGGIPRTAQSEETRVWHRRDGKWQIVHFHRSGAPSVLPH

SMILES: O=C(c1ccc(F)c(F)c1Nc1ccc(I)cc1F)N1CC(O)([C@@H]2CCCCN2)C1 [COBIMETINIB]
- IC50 [1]: > 10 µM
- IC50 [2]: > 10 µM
- IC50 [3]: > 10 µM
- IC50 [4]: > 10 µM
- IC50 (Ephrin type-B receptor 4): > 10 µM
- IC50 [5]: > 10 µM
- IC50 [6]: > 10 µM
- IC50 [7]: > 10 µM
- IC50 [8]: > 10 µM
- IC50 [9]: > 10 µM
- inhibition in vivo at 5 mg/kg [10]: 30%
- inhibition in vivo at 5 mg/kg (MX1): 26%
- inhibition in vivo at 2.5 mg/kg (HCT-116): 34%
- inhibition in vivo at 10 mg/kg (A2058 [11]): 47.3%
- inhibition in vivo at 5 mg/kg (CWR22R): 106%
- Activity (A2058 [12]): inactive
- Activity (Hs 294T): 60%
- Activity (Hs 695T): 60%
- Activity (RPMI-7951): 60%
- inhibition in vivo at 3 mg/kg [13]: 69%
- inhibition in vivo at 5 mg/kg (NCI-H2122): 49%
- inhibition in vivo at 20 mg/kg [14]: 94%
- inhibition (888-mel [15]): Active
- inhibition (888-mel [16]): Active
- Activity (A2058 [17]): Active
